According to ChEMBL document CHEMBL4387724, “2-Pyridineformamide N(4)-ring incorporated thiosemicarbazones inhibit MCF-7 cells by inhibiting JNK pathway” (Bioorg Med Chem Lett, 2019):
Activity calls are given as the source filed them. No cut-off for these calls is given here.

Tests used:
MCF7 [1] = assay: Cytotoxicity against human MCF7 cells assessed as reduction in cell growth incubated for 72 hrs by MTT assay; type: functional, cell-based; conditions: MCF7, 72 h
How it was run: (§1)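 Cells grown in DMEM with 10% FBS and penicillin-streptomycin at 37 °C, 5% CO2, seeded at 3000 cells/well and attached overnight. Screening series given at 1, 3, 10, 100 μM; follow-up agent at 100 nM–3 μM; both 72 h, with 0.1% DMSO vehicle. MTT (5 mg/mL stock) added for 3 h at 37 °C, formazan dissolved in DMSO, absorbance read at 570 nm. Viability expressed as % of DMSO-treated wells from replicates.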

A-431 [2] = assay: Cytotoxicity against human A431 cells assessed as reduction in cell growth incubated for 72 hrs by MTT assay; type: functional, cell-based; conditions: A-431, 72 h; how it was run: as §1
A-375 [3] = assay: Cytotoxicity against human A375 cells assessed as reduction in cell growth incubated for 72 hrs by MTT assay; type: functional, cell-based; conditions: A-375, 72 h; how it was run: as §1
HeLa [4] = assay: Cytotoxicity against human HeLa cells assessed as reduction in cell growth incubated for 72 hrs by MTT assay; type: functional, cell-based; how it was run: as §1
A-375 [5] = assay: Cytotoxicity against human A375 cells assessed as reduction in cell growth at 1 uM incubated for 72 hrs by MTT assay relative to control; type: functional; conditions: A-375, 72 h, read-out: GI; how it was run: as §1
A-375 [6] = assay: Cytotoxicity against human A375 cells assessed as reduction in cell growth at 3 uM incubated for 72 hrs by MTT assay relative to control; type: functional; conditions: A-375, 72 h, read-out: GI; how it was run: as §1
A-375 [7] = assay: Cytotoxicity against human A375 cells assessed as reduction in cell growth at 10 uM incubated for 72 hrs by MTT assay relative to control; type: functional; conditions: A-375, 72 h, read-out: GI; how it was run: as §1
A-375 [8] = assay: Cytotoxicity against human A375 cells assessed as reduction in cell growth at 30 uM incubated for 72 hrs by MTT assay relative to control; type: functional; conditions: A-375, 72 h, read-out: GI
A-375 [9] = assay: Cytotoxicity against human A375 cells assessed as reduction in cell growth at 100 uM incubated for 72 hrs by MTT assay relative to control; type: functional; conditions: A-375, 72 h, read-out: GI; how it was run: as §1
A-431 [10] = assay: Cytotoxicity against human A431 cells assessed as reduction in cell growth at 1 uM incubated for 72 hrs by MTT assay relative to control; type: functional; conditions: A-431, 72 h, read-out: GI; how it was run: as §1
A-431 [11] = assay: Cytotoxicity against human A431 cells assessed as reduction in cell growth at 3 uM incubated for 72 hrs by MTT assay relative to control; type: functional; conditions: A-431, 72 h, read-out: GI; how it was run: as §1
A-431 [12] = assay: Cytotoxicity against human A431 cells assessed as reduction in cell growth at 10 uM incubated for 72 hrs by MTT assay relative to control; type: functional; conditions: A-431, 72 h, read-out: GI; how it was run: as §1
A-431 [13] = assay: Cytotoxicity against human A431 cells assessed as reduction in cell growth at 30 uM incubated for 72 hrs by MTT assay relative to control; type: functional; conditions: A-431, 72 h, read-out: GI
A-431 [14] = assay: Cytotoxicity against human A431 cells assessed as reduction in cell growth at 100 uM incubated for 72 hrs by MTT assay relative to control; type: functional; conditions: A-431, 72 h, read-out: GI; how it was run: as §1
HeLa [15] = assay: Cytotoxicity against human HeLa cells assessed as reduction in cell growth at 1 uM incubated for 72 hrs by MTT assay relative to control; type: functional; conditions: read-out: GI; how it was run: as §1
HeLa [16] = assay: Cytotoxicity against human HeLa cells assessed as reduction in cell growth at 3 uM incubated for 72 hrs by MTT assay relative to control; type: functional; conditions: read-out: GI; how it was run: as §1
HeLa [17] = assay: Cytotoxicity against human HeLa cells assessed as reduction in cell growth at 10 uM incubated for 72 hrs by MTT assay relative to control; type: functional; conditions: read-out: GI; how it was run: as §1
HeLa [18] = assay: Cytotoxicity against human HeLa cells assessed as reduction in cell growth at 30 uM incubated for 72 hrs by MTT assay relative to control; type: functional; conditions: read-out: GI
HeLa [19] = assay: Cytotoxicity against human HeLa cells assessed as reduction in cell growth at 100 uM incubated for 72 hrs by MTT assay relative to control; type: functional; conditions: read-out: GI; how it was run: as §1
MCF7 [20] = assay: Cytotoxicity against human MCF7 cells assessed as reduction in cell growth at 1 uM incubated for 72 hrs by MTT assay relative to control; type: functional; conditions: MCF7, 72 h, read-out: GI; how it was run: as §1
MCF7 [21] = assay: Cytotoxicity against human MCF7 cells assessed as reduction in cell growth at 3 uM incubated for 72 hrs by MTT assay relative to control; type: functional; conditions: MCF7, 72 h, read-out: GI; how it was run: as §1
MCF7 [22] = assay: Cytotoxicity against human MCF7 cells assessed as reduction in cell growth at 10 uM incubated for 72 hrs by MTT assay relative to control; type: functional; conditions: MCF7, 72 h, read-out: GI; how it was run: as §1
MCF7 [23] = assay: Cytotoxicity against human MCF7 cells assessed as reduction in cell growth at 30 uM incubated for 72 hrs by MTT assay relative to control; type: functional; conditions: MCF7, 72 h, read-out: GI
MCF7 [24] = assay: Cytotoxicity against human MCF7 cells assessed as reduction in cell growth at 100 uM incubated for 72 hrs by MTT assay relative to control; type: functional; conditions: MCF7, 72 h, read-out: GI; how it was run: as §1
MCF7 [25] = assay: Antiproliferative activity against human MCF7 cells assessed as induction of cell death at 100 nM to 3 uM incubated for 48 hrs by propidium iodide based flow cytometry; type: functional
How it was run: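 MCF7 cells in DMEM with 10% FBS at 37 °C, 5% CO2, 30,000 cells/well in six-well plates, exposed to 100 nM, 300 nM, 1 μM or 3 μM (0.1% DMSO vehicle) for 48 h per legend (72 h per methods note). Harvested, washed in PBS, stained with propidium iodide (5 μg/mL) 20 min at 4 °C, and % dead cells read by flow cytometry against DMSO control.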

MCF7 [26] = assay: Cytotoxicity against human MCF7 cells assessed as reduction in cell growth at 100 nM to 3 uM incubated for 72 hrs by MTT assay; type: functional, cell-based; how it was run: as §1
MCF7 [27] = assay: Antiproliferative activity against human MCF7 cells assessed as inhibition of colony formation at 100 nM to 3 uM incubated for 21 days with every 72 hrs media was change treatment by crystal violet staining based assay; type: functional, cell-based
How it was run: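 MCF7 cells seeded at 500 cells/well (legend: 1200/well) in six-well plates, left to adhere overnight, then dosed at 100 nM–3 μM. Medium and compound renewed every 72 h over 21 days. Colonies washed with PBS, fixed in 3.7% formaldehyde 20 min, stained with 0.4% crystal violet, rinsed in PBS, then counted.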

MCF7 [28] = assay: Induction of apoptosis in human MCF7 cells assessed as increase in Bax protein expression at 100 nM to 3 uM incubated for 48 hrs by immunoblot method; type: functional, cell-based
How it was run: (§2)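 MCF7 cells seeded at 1.25×10^5 per well in six-well plates and treated at 100 nM–3 μM for 48 h per legend (72 h per methods note). Lysed in 2X SDS buffer and sonicated; protein quantified by BCA. 20–25 µg run on 12% SDS gels and transferred to PVDF. Blocked in 5% BSA/TBST, primary antibodies overnight, secondary 1 h, ECL detection, β-actin as loading control.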

MCF7 [29] = assay: Induction of apoptosis in human MCF7 cells assessed as reduction in Bcl2 protein expression at 100 nM to 3 uM incubated for 48 hrs by immunoblot method; type: functional, cell-based; how it was run: as §2
MCF7 [30] = assay: Induction of apoptosis in human MCF7 cells assessed as downregulation of JNK1 protein expression at 100 nM to 3 uM incubated for 48 hrs by immunoblot method; type: functional, cell-based; how it was run: as §2
MCF7 [31] = assay: Induction of apoptosis in human MCF7 cells assessed as effect on pro-caspase-3 expression at 100 nM to 3 uM incubated for 48 hrs by immunoblot method; type: functional, cell-based; how it was run: as §2
MCF7 [32] = assay: Induction of apoptosis in human MCF7 cells assessed as effect on PARP1 protein expression at 100 nM to 3 uM incubated for 48 hrs by immunoblot method; type: functional, cell-based; how it was run: as §2
MCF7 [33] = assay: Induction of apoptosis in human MCF7 cells assessed as downregulation of c-Jun protein expression 100 nM to 3 uM incubated for 48 hrs by immunoblot method; type: functional, cell-based; how it was run: as §2

N/C(=N\NC(=S)N1CCCC1)c1ccc(F)cn1
IC50 (MCF7 [1]): 900 nM
IC50 (A-431 [2]): 1000 nM
IC50 (A-375 [3]): 860 nM
IC50 (HeLa [4]): 1800 nM
inhibition of growth at 1 µM (A-375 [5]): 57.9%
inhibition of growth at 3 µM (A-375 [6]): 81.8%
inhibition of growth at 10 µM (A-375 [7]): 82.3%
inhibition of growth at 30 µM (A-375 [8]): 83.2%
inhibition of growth at 100 µM (A-375 [9]): 86.6%
inhibition of growth at 1 µM (A-431 [10]): 50.7%
inhibition of growth at 3 µM (A-431 [11]): 72.2%
inhibition of growth at 10 µM (A-431 [12]): 78.7%
inhibition of growth at 30 µM (A-431 [13]): 83.3%
inhibition of growth at 100 µM (A-431 [14]): 85.6%
inhibition of growth at 1 µM (HeLa [15]): 62.8%
inhibition of growth at 3 µM (HeLa [16]): 77.7%
inhibition of growth at 10 µM (HeLa [17]): 72.7%
inhibition of growth at 30 µM (HeLa [18]): 81.2%
inhibition of growth at 100 µM (HeLa [19]): 85.4%
inhibition of growth at 1 µM (MCF7 [20]): 51%
inhibition of growth at 3 µM (MCF7 [21]): 52.6%
inhibition of growth at 10 µM (MCF7 [22]): 54.5%
inhibition of growth at 30 µM (MCF7 [23]): 60.6%
inhibition of growth at 100 µM (MCF7 [24]): 73%
Activity (MCF7 [25]): Dose-dependent effect
Activity (MCF7 [26]): Dose-dependent effect
inhibition (MCF7 [27]): Dose-dependent effect
Activity (MCF7 [28]): Active
Activity (MCF7 [29]): Active
Activity (MCF7 [30]): Dose-dependent effect
Activity (MCF7 [31]): Active
Activity (MCF7 [32]): Active
Activity (MCF7 [33]): Dose-dependent effect
